Assay results: the EternaBench riboswitch data

Tests used:
[1] = tested on: MS2 coat protein; experiment: apparent Kd, MS2 coat protein; higher = weaker binding; RNA-MaP array
In short: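 Binding of fluorescently labeled MS2 coat protein, at 1.5 nM to 3 μM and room temperature, was measured with or without input ligand on designed RNAs transcribed on an Illumina sequencing chip from sequenced DNA templates. Apparent Kd was defined as the median of per-cluster binding-curve fits. No design measured on fewer than 10 clusters was kept.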

[2] = tested on: MS2 coat protein; experiment: apparent Kd, MS2 coat protein; higher = weaker binding; RNA-MaP array; FMN 200 µM where present
In short: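 Each design was made on Illumina sequencing-chip clusters by stalled E. coli RNA polymerase and titrated with SNAP-549-labelled MS2 coat protein from 0.7 or 1.5 nM, doubling to 3 µM, in the absence and then the presence of constant ligand. The buffer was 100 mM Tris-HCl pH 7.5, 80 mM KCl, 4 mM MgCl2, BSA, DTT, yeast tRNA and Tween-20. The apparent Kd is the median of filtered per-cluster fits of binding curves, with green signal normalised to red-channel RNA signal and control-cluster median Fmax.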

[3] = designed as: OFF switch for flavin mononucleotide, no ligand
[4] = ligand present: flavin mononucleotide, designed as: OFF switch for flavin mononucleotide
[5] = designed as: ON switch for flavin mononucleotide, no ligand
[6] = ligand present: flavin mononucleotide, designed as: ON switch for flavin mononucleotide

Row | Sequence | apparent Kd [2, 3] [µM] | apparent Kd [2, 4] [µM] | other results
1 | CGGGCGAAGCCUUUCACAUGAGGAUCACCCAUGUCUAAUACGAAGGAUAUCCUCGCCGGAGCUAAGGAGAAGGUCGACAUAGUU |  |  | apparent Kd [1, 3]: 0.0189 µM; apparent Kd [1, 4]: 0.0192 µM
2 | UGGUAUGAAGGAUAUGACUAAGUUCACAUGAGGAUCACCCAUGUAACGUCCUCGACAUGUUCAGAAGGUCAGGCGA |  |  | apparent Kd [1, 3]: 0.0117 µM; apparent Kd [1, 4]: 0.0114 µM
3 | GAUCGCAUCGUGAGGAUAUGAAAUGCCACUCAAAUACAGAAGGCACAUGAGGAUCACCCAUGUCUAGACAAGAG |  |  | apparent Kd [1, 3]: 0.0259 µM; apparent Kd [1, 4]: 0.0649 µM
4 | GGAUCGCGAGGAUAUACAUGAGGAUCACCCAUGUUUACUCACACAUUUUUAUUCUUCCGUAGAAGGCGCGCAAG |  |  | apparent Kd [1, 3]: 0.00552 µM; apparent Kd [1, 4]: 0.0054 µM
5 | ACAAGGCUUACAGGAUAUGUGCGUCAUACAAAACAUGAGGAUCACCCAUGUGCCCCAGCGUCUUCACAGAAGGGUACAAGCGUU |  |  | apparent Kd [1, 5]: 0.0266 µM; apparent Kd [1, 6]: 0.0124 µM
6 | UACUUCACGAUACAGGAUAUACGUAAGUUCACAUGAGGAUCACCCAUGUUAGCACACCAACUCAUGUAGAAGGGUAUCCCUAUAUA |  |  | apparent Kd [1, 5]: 0.0304 µM; apparent Kd [1, 6]: 0.0131 µM
7 | CACCGGAAUGGAGGAUAUCCUACACAUGAGGAUCACCCAUGUUAUUUAUAGCUAUUAAAAGUUCGGGAGAAGGCCAAGCGAUUC |  |  | apparent Kd [1, 5]: 0.0287 µM; apparent Kd [1, 6]: 0.0132 µM
8 | UAACAUGAGGAUCACCCAUGUACGAAGAGGGAAAGAAAAGUCAAGGAUAUGCGGAUUUAACUAGCGCAGAAGGUGAUCUAAGUU |  |  | apparent Kd [1, 5]: 0.23 µM; apparent Kd [1, 6]: 0.114 µM
9 | AGACCCAGAGGAUAUAACACAUGUAACAUGAGGAUCACCCAUGUGUCUAGUAGACACUUGUUAGAAGGCAGGCAUG |  |  | apparent Kd [1, 3]: 0.0832 µM; apparent Kd [1, 4]: 0.0545 µM
10 | CCGCCCUACCGCGAUACCAGUACGGCAGUUAACAUGAGGAUCACCCAUGUGCAAACAUAAUACCCUUGGCAGCGCCUGAAUCCAU |  |  | apparent Kd ([1]; designed as: ON switch for theophylline, no ligand): 0.0177 µM; apparent Kd ([1]; ligand present: theophylline, designed as: ON switch for theophylline): 0.0173 µM
11 | CAAGCAUGAGAGAAGGUCCCAUCUAAACAUGAGGAUCACCCAUGUGAUACGGUGCUAUUGUGAAGGAAGGAUAUCUCAGUUAAU |  |  | apparent Kd [1, 5]: 0.0617 µM; apparent Kd [1, 6]: 0.0168 µM
12 | UCAUACAUGAGGAUCACCCAUGUUCGUGGGCGAGGACCGGUACGGCCGCCACUCGUACUAACGGUUUCUUAAACUUCCUUUCGAG |  |  | apparent Kd ([1]; designed as: ON switch for tryptophan, no ligand): 0.0256 µM; apparent Kd ([1]; ligand present: tryptophan, designed as: ON switch for tryptophan): 0.0172 µM
13 | GACGAAUCGGCAGGAUAUCUAGAUGAGCCAGAAUGUAAUUGAGUUGACAUGAGGAUCACCCAUGUAGAGAAGGGCCCAUCCAUU |  |  | apparent Kd [1, 3]: 0.0121 µM; apparent Kd [1, 4]: 0.0207 µM
14 | GACAUGAGGAUCACCCAUGUUUCGGUUACAUUGUAAUCAUGAUAGGAUAUCUCUGCUGUGGUGAGAGAGAAGGAUCGUCUGCUU |  |  | apparent Kd [1, 5]: 0.013 µM; apparent Kd [1, 6]: 0.0106 µM
15 | ACAUGCUCUGAGGAUAUCAAUAAUCCCUAUUACUGAGAAGGCAGCACAUGAGGAUCACCCAUGUGAGGUGAGUC |  |  | apparent Kd [1, 3]: 0.0345 µM; apparent Kd [1, 4]: 0.0588 µM
16 | CGUGUACAUGAGGAUCACCCAUGUUAGGAUAUCUUACCAAAGUCGAGGUGACUCCGGGAGAGAAGGAACUGGCA |  |  | apparent Kd [1, 3]: 0.0786 µM; apparent Kd [1, 4]: 0.0791 µM
17 | UAAAUUCGAGGAUAUACGAGCCUCUUGAGCUGCCACGAAGCACAUGAGGAUCACCCAUGUAGAAGGCGACGGAU |  |  | apparent Kd [1, 3]: 0.0122 µM; apparent Kd [1, 4]: 0.0199 µM
18 | AAAAAGUGAGGAUAUACGCUGUGGAGUAGACACAACCAGACGUAGAAGGCACAUGAGGAUCACCCAUGUCCAAA | 0.0249 | 0.0519 | 
19 | AAAAAACAUGAGGAUCACCCAUGUGAGGAUAUGUAUAUCCCUAAAAAAGUGUGGGACUACAGAAGGCACUUGGA | 0.0797 | 0.207 | 
20 | GCCUCAUAGUAGAAGGGACUUAGGCAGUUAAGCAUCAUGUCCAAUUAACAUGAGGAUCACCCAUGUCAGGAUAUACUAAGAGGC | 0.00803 | 0.0251 | 
21 | CUCACAAGAGGAUAUUAAUAGCUUAACAUGAGGAUCACCCAUGUCCUUUUCUCGGGAUUUUGAGAAGGCUUGUGUG | 0.341 | 0.189 | 
22 | AAGUCUGGACGAGGAUAUCAGUUGUAUCUGGCGUCAACAUGAGGAUCACCCAUGUUGCAAUAGGGUGAGAAGGCGUUUGGGCAA |  |  | apparent Kd [2, 5]: 0.0416 µM; apparent Kd [2, 6]: 0.0191 µM
23 | AAGUAGGCAGGAUAUACAUGAGGAUCACCCAUGUGCCUAUACAAGGUAAUCUUGGGAGGUAGAAGGGCCUACAA | 0.0339 | 0.166 | 

Row | Sequence | apparent Kd [2, 3] [µM] | apparent Kd [2, 4] [µM] | other results
24 | UGAGCGACCACAGGAUAUACUUGGUAAGACCGAGUAGAAGGGUGGAAGAGCGUGCAGUGACAUGAGGAUCACCCAUGUGGUUGU |  |  | apparent Kd [2, 5]: 0.215 µM; apparent Kd [2, 6]: 0.0775 µM
25 | UCGAUGCGAGGAUAUACAAGGGCAACUACUGCCGCUAUAUAACAUGAGGAUCACCCAUGUAGAAGGCGCAUAUA | 0.0221 | 0.0302 | 
26 | AAUAUAAGAGCUGGUACUCAAAGAACAUGAGGAUCACCCAUGUAGGAUAUCAGCACGAUAAGUGCUGAGAAGGACAUCCAGCUC | 0.0158 | 0.0159 | 
27 | AUCAGCUCGUCAGGAUAUACGUCACUGCGUCACCAGUGUGGUAAGAUCACAUGAGGAUCACCCAUGUAGAAGGGACGAGCUGAU | 0.0154 | 0.287 | 
28 | AACGUCUUAGGAUAUACACUGGGACUUGCCAUGUGGGCCCUACAUGAGGAUCACCCAUGUAGAAGGAAGACAUG | 0.0196 | 0.014 | 
29 | GUACUGUAGUGAGGAUAUACGAGUGCGAUAGCACGGCGAUCCAAUUAUACAUGAGGAUCACCCAUGUAGAAGGCACUUCAGUAC | 0.00904 | 0.041 | 
30 | CAUAACGGCUGAGGAUAUUGAAUGUGCGUGGACAUGAGGAUCACCCAUGUUCAAGAAGGCAGCAAUUUACUUGGAUCUAUCCGC | 0.0662 | 0.217 | 
31 | ACCUCACAUGAGGAUCACCCAUGUCAGGAUAUACGAAGGUAUAGCGCCGAAUACUGAAGUAGAAGGGACAGGCA | 0.0269 | 0.0769 | 
32 | AGAUUCAUGGCCCGUUUGGGCUCACAUGAGGAUCACCCAUGUGAGGAUAUGACGUACCUGACUCGUCAGAAGGCGCAUGCGAAA | 0.00748 | 0.0157 | 
33 | GAGGUGUUAGGAUAUCGGAGAUGGAGACCGACGGGAUGAGCCGAGAAGGAACAUGAGGAUCACCCAUGUAGGUG | 0.461 | 0.283 | 
34 | UAAUAAAACGAUCGGCGAUCCAAACAUGAGGAUCACCCAUGUAGAAGGGACUCUACAAAGUAGAGUCAGGAUAUACGAGAUCGA | 0.0119 | 0.208 | 
35 | UAUUUUAACUAAGGAUAUCUGUAUUAUGUUGAAACAUGAGGAUCACCCAUGUUCAUGAUAUUAUAGGAGAAGGUAGAUGAAUAA |  |  | apparent Kd [2, 5]: 0.00675 µM; apparent Kd [2, 6]: 0.00601 µM
36 | CUGCGCUAGGAGAAGGGCUAGAGUGUGAUAUAUUUGCCCGCGAGCACAUGAGGAUCACCCAUGUAGCAGGAUAUCCAAGCCGGU | 0.00686 | 0.0165 | 
37 | GCACGGAAAGGAUAUGCACGGCUAGCUCGCGUUUUUGUGUGACAUGAGGAUCACCCAUGUAGAAGGUUCAGUGG | 0.068 | 0.0718 | 
38 | UUGUUACAUGAGGAUCACCCAUGUGAGGAUAUGAGUCAGUCACGGUGACGUGGCUGACUCAGAAGGCACUAUGG | 0.3 | 0.149 | 
39 | ACUUAUGAAGGAUAUACUAGCGACAUGCACUCAACACGCGCACAUGAGGAUCACCCAUGUAGAAGGUCAAACAU | 0.0258 | 0.0231 | 
40 | AUCAGCUCGUCAGGAUAUACGUCACUGCGUCAGCAGCGUGGUAAGAUCACAUGAGGAUCACCCAUGUAGAAGGGACGAGCUGAU | 0.0257 | 0.336 | 
41 | GCGCGAAGGUAGGAUAUCCAGGGAUCUUCCCGCGGAGAAGGACCCACAUGAGGAUCACCCAUGUGGUGAUCCUG | 0.0161 | 0.0174 | 
42 | CGUGUUAACGAAGGAUAUGGAUACAUGAGGAUCACCCAUGUAUAUUUUGUGAUCUUGUUUAAGAUCCAGAAGGUCGUAUACACG | 0.0338 | 0.0847 | 
43 | AAAGAGCGAGGAUAUACGUAUCGGUGCGGCCAGCCGAUGUGACAUGAGGAUCACCCAUGUAGAAGGCGCAGAAA | 0.0269 | 0.0354 | 
44 | AAUAUAAAAGAGCUGGAUAACUCGACAUGAGGAUCACCCAUGUAGGAUAUCAGCACGAUAAGUGCUGAGAAGGACAACCAGCUC | 0.0146 | 0.0162 | 
45 | UUAGGACGAAACAUGAGGAUCACCCAUGUGUUAUAAUUAAUAUAGGAUAUGUUUAUACUUUUUGGGCAGAAGGAUGAUAUUGCU |  |  | apparent Kd [2, 5]: 0.0198 µM; apparent Kd [2, 6]: 0.0168 µM
46 | GCGCUAAAACAGAAGGCCAAAUACAUGAGGAUCACCCAUGUCGAAUCAUGGAGGAUAUGUUAUUAAUUACACGCAGAUGAGCGC |  |  | apparent Kd [2, 5]: 0.0908 µM; apparent Kd [2, 6]: 0.0099 µM
